High-throughput results as filed in PubChem BioAssay.
A selection: hits, their analogues and other compounds. The true share with any hit is near 4.6%.
ALR H2O2 inh: human ALR oxidase inhibition via reduced H2O2 | actives 3.8% (n = 290,000) | purified ALR, DTT oxidation, H2O2 HRP-luminol luminescence | P55789 | inhibition, % (test concentration not listed) | AID 485317;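 active = mean replicate inhibition above about 79%, with every replicate also reaching it, limit read from the data; inconclusive = only one of the two criteria met; inactive = mean below limit and not every replicate reaching it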
Target sequence (P55789 whole entry, looked up): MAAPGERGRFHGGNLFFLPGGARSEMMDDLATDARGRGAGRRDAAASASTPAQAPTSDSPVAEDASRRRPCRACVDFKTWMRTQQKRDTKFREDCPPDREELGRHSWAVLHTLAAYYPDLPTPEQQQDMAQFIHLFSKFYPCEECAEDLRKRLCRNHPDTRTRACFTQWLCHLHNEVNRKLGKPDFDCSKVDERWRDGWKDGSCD
HDAC3 inh: inhibitors of human histone deacetylase 3. recombinant HDAC3, fluorogenic peptide/trypsin coupled, fluorescence. AID 2718. O15379. inhibition, % at 8.3 µM. actives 0.15% (n = 320,000); in the data active = inhibition above about 26%, passing the limit was not always enough; inconclusive = no clear call, values can overlap the other calls
Target sequence (O15379 whole entry, looked up): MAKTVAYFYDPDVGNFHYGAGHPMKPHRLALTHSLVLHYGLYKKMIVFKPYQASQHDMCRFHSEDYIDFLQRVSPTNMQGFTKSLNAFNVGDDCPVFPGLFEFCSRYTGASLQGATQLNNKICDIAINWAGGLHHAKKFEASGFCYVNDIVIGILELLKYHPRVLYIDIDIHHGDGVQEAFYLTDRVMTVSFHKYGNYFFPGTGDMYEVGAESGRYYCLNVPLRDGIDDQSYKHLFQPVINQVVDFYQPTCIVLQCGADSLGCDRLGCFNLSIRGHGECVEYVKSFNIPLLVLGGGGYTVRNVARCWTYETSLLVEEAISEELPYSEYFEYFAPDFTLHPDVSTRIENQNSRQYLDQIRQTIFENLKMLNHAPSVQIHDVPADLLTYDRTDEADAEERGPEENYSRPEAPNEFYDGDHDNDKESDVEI
UCH37 inh: human UCH37 deubiquitinating enzyme inhibition; Q9Y5K5; purified proteasome/UCH37, Ub-AMC cleavage fluorescence; inhibition, % (concentration not given with the values); actives 0.33% (n = 330,000);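 active = mean inhibition over replicate wells above about 20%, limit read from the data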;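 also: 0% = compound-free wells with enzyme and 100% = wells lacking proteasome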
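Material: Human UCH37 enzyme supplied as purified proteasome complex | Schedule: 30 min compound-proteasome preincubation then 25 min substrate reaction, room temperature | Detection: AMC fluorescence from Ub-AMC cleavage, excitation 355 nm, emission 460 nm | Benchmarks: Wells without proteasome as full block, compound-free enzyme plus substrate as uninhibited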
FAS TE block: blocks the thioesterase domain of human fatty acid synthase; actives 0.67% (n = 360,000); P49327; inhibition, % at 15 µM; recombinant FAS-TE, OMFH fluorogenic substrate, fluorescence endpoint;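 active = compounds whose normalised, plate-corrected inhibition of enzyme fluorescence in the single-dose primary screen is 50% or more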;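 also: 0% = DMSO with enzyme and 100% = substrate without enzyme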
PfM18AAP inh: blocks P. falciparum M18 aspartyl aminopeptidase. recombinant PfM18AAP, H-Glu-NHMec fluorogenic cleavage. inhibition, % at 7.35 µM. actives 1.2% (n = 290,000). AID 1822;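 active = inhibition above the campaign mean inhibition over all tested compounds plus 3 SD, cut at about 28% in these data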;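 also: 0% = plate median of test compound wells and 100% = 2 mM ZnCl2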
Rtt109 HAT inh: C. albicans Rtt109 histone acetyltransferase inhibition; purified Rtt109/Vps75, ThioGlo CoA-SH fluorescence, 4 h; inhibition, % at 34.9 µM; actives 0.16% (n = 330,000); AID 540336;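 active = inhibition of at least 50% in every replicate; inconclusive = best replicate reaches 50% inhibition but some replicates fall short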
Numbers without * were called inactive; ? = inconclusive; · = no result given.

SMILES	ALR H2O2 inh	HDAC3 inh	UCH37 inh	FAS TE block	PfM18AAP inh	Rtt109 HAT inh
Nc1ccc(N2CCN(c3ccc(F)cc3)CC2)cc1	99.0*	-0.4	2.1	-3.7	9.1	9.7
COc1ccc2[nH]cc(C=NNS(=O)(=O)c3ccc(C)cc3)c2c1	·	·	6.4	·	·	·
COc1ccccc1NC(=O)Nc1ncccc1C	98.0*	-3.7	·	-2.5	0.0	4.8
Cn1c(CCNC(=O)c2ccc(Cl)cc2)n[nH]c1=S	96.4*	0.5	1.0	-5.0	9.3	-2.3
Cc1cc(C)cc(NC(=O)CSc2nc3c(c(=O)n2C)SC(C)C3)c1 (stereo unspecified)	96.8*	5.8	2.9	9.2	-0.8	-11.0
Nc1nc(N)nc(-c2cc(Cl)ccc2Cl)n1	-0.5	1.6	4.9	-1.3	·	5.6
COc1cc(/C=C2\C(=O)NN(c3ccc(C)cc3)C2=O)cc([N+](=O)[O-])c1O	98.7*	8.7	16.0	-1.2	-0.6	15.9
O=C(NCCN1CCOCC1)c1cc2sccc2n1Cc1ccc(F)cc1	96.6*	1.4	2.7	-3.6	-5.2	13.2
O=C(COc1ccc(Cl)cc1)Nc1nc(-c2ccc(S(=O)(=O)N3CCOCC3)cc2)cs1	-1.8	4.4	-2.0	63.4*	4.7	1.0
NC1=NC[C@H](Cc2ccc(O)cc2)N1CCC12CC3CC(CC(C3)C1)C2	93.4*	-3.0	1.6	-19.4	·	-2.1
Nc1ncc(N=Nc2cc(C(=O)O)ccc2Cl)s1	66.5	·	13.8	-2.7	28.8*	32.6
CC(C)Oc1ccccc1C=NNC(=O)C1CC1	·	·	5.0	·	·	·
Cc1ccc(O)c(NC(=O)CCCC(=O)O)c1	82.2*	-2.8	-0.1	-9.3	1.9	-1.2
CC(=NNc1ccccc1[N+](=O)[O-])c1ccccc1O	·	·	-1.2	·	·	·
O=C(CSCC(=O)N1CCOCC1)Nc1nc(-c2ccc3c(c2)OCO3)cs1	97.4*	-13.1	5.9	-2.9	-10.9	0.9
O=c1cc(-c2ccccc2Cl)oc2ccc([N+](=O)[O-])c(O)c12	14.1	2.0	1.9	10.8	-1.1	8.1
CC(C)(C)c1n[nH]c(=S)n(N=Cc2cccs2)c1=O	·	·	4.0	·	·	·
O=[N+]([O-])c1ccc(O)c2ncccc12	·	5.3	6.2	17.8	9.5	3.4
O=C(NC(=S)Nc1ccccc1[N+](=O)[O-])c1ccco1	94.9*	2.5	4.6	0.3	0.9	3.5
Cc1cc(C)nc(NN=Cc2c(CO)cnc(C)c2O)n1	·	·	-8.4	·	·	·
CC(=NNC(=O)c1ccccc1Br)c1ccc(N2CCOCC2)cc1	·	·	4.6	·	·	·
Cc1ccc(N(CCC#N)C(=O)CSc2ccc3c(c2)OCCO3)cc1	98.6*	-0.4	-2.8	-0.4	2.5	7.8
O=C(Nc1ncccc1O)c1ccc(Oc2ccccc2)cc1	-2.5	56.3*	1.2	-8.0	4.6	-11.4
COc1ccc(NC(=S)N2CCC(c3ccc(C)cc3)C2)cc1 (stereo unspecified)	-2.1	1.7	3.3	8.7	-9.0	-0.3
COc1cc([N+](=O)[O-])cc(/C=C2/SC(=S)N(Cc3ccccc3)C2=O)c1O	97.1*	-11.2	20.6*	24.7	10.5	2.2
SMILES	ALR H2O2 inh	HDAC3 inh	UCH37 inh	FAS TE block	PfM18AAP inh	Rtt109 HAT inh
O=C(CCCCl)Nc1nc(-c2ccc3c(c2)OCCO3)cs1	-14.9	-2.8	1.5	5.4	2.3	-10.2
O=C(CSCC(=O)N1CCCc2ccccc21)Nc1nc(-c2ccccc2)cs1	99.6*	3.7	4.9	18.6	4.2	-1.2
CN(C)C=Nc1ncc(C(=O)c2ccc(Cl)cc2)s1	·	·	6.7	·	·	·
O=C(NN=C1CC2CC=CC12)c1ccc(O)cc1 (stereo unspecified)	·	·	1.1	·	·	·
O=C(COc1ccccc1F)OCC(=O)c1ccc([N+](=O)[O-])cc1	79.2*	4.4	2.7	10.8	·	2.0
CC(=NNC(=O)c1cc(C)nc2ccccc12)c1ccccn1	·	·	1.1	·	·	·
COCCn1c(SCC(=O)OCc2ccccc2)nc2c1c(=O)[nH]c(=O)n2C	98.3*	2.7	0.5	-7.6	·	-5.3
CCOC(=O)CNC(=O)C1CCCc2c1[nH]c1ccc(Cl)cc21 (stereo unspecified)	14.1	-1.2	2.9	5.2	8.6	4.0
COc1ccccc1N(Cc1ccccc1)S(=O)(=O)c1cc(C(=O)O)ccc1Cl	92.1*	2.6	-0.2	-0.2	6.8	3.3
COc1cc(C=NN2C(=O)C3C4C=CC(CC4)C3C2=O)ccc1O (stereo unspecified)	·	·	4.8	·	·	·
COc1cc(/C(C)=N/N2CCN(Cc3ccc(C)cc3)CC2)ccc1O	89.2*	2.2	·	-7.7	6.5	-9.2
Cc1ccc(OCC(=O)NNc2c3ccccc3nc3ccccc23)cc1	95.6*	-0.1	3.9	14.2	-4.6	8.1
Cc1ccsc1/C=N\NC(=O)c1cc(C(C)(C)C)[nH]n1	89.4*	-2.7	·	-2.7	-2.6	13.9
COc1cccc(C=NNc2nnc(C)n2N)c1OCc1ccccc1Cl	·	·	2.6	·	·	·
CC(C)c1ccc(NC2CCCN(C(=O)CC3CCCC3)C2)cc1 (stereo unspecified)	79.4*	4.3	4.7	15.8	17.6	2.2
Cc1ccc(O)c(O)c1	-24.8	3.1	·	·	·	·
O=C(O)c1ccc(CSc2nnnn2-c2ccc(F)cc2)cc1	1.7	2.8	1.2	-8.0	-1.4	-4.5
Cc1nc2ccc(-c3nc4cc(N)ccc4o3)cc2[nH]1	98.3*	-1.7	-113.1	-1.3	-2.4	-2.0
COc1ccccc1NS(=O)(=O)c1ccc(NC(=O)c2ccncc2)cc1	-26.3	-2.2	1.9	-1.1	-4.9	-13.5
O=C1/C(=C\c2ccco2)SC(=S)N1c1ccc(O)cc1	?	1.3	1.3	-3.2	30.5*	7.6
COc1ccc(NN=C(C#N)S(=O)(=O)c2nsc(C)c2C#N)cc1	·	·	2.0	·	·	·
Cc1n[nH]c(=S)n1N=Cc1ccccc1OCc1ccc(Cl)cc1	·	·	2.4	·	·	·
CC(=NOCC(=O)NN=Cc1ccccc1O)c1cccs1	·	·	-7.8	·	·	·
O=C(CCC(=O)OCC(=O)c1cccc([N+](=O)[O-])c1)Nc1cccc(Cl)c1Cl	-9.5	-5.4	1.3	-4.5	0.4	-5.6
CC(=O)NN=C(C)CC(=O)Nc1cccc(C(F)(F)F)c1	·	·	2.9	·	·	·
SMILES	ALR H2O2 inh	HDAC3 inh	UCH37 inh	FAS TE block	PfM18AAP inh	Rtt109 HAT inh
CC(=O)CC(=O)Nc1ccc(C(N)=O)cc1	47.8	-3.8	-0.9	-3.6	-5.2	14.9
Cn1c(C(C#N)=C(O)c2ccc(S(=O)(=O)N3CCCCC3)cc2)nc2ccccc21	·	·	-406.9	·	·	·
Cc1ccc([C@@H]2[C@@H]3C(=O)N(C)C(=O)[C@@H]3[C@]3(C)C(=O)N(Cc4ccccc4)CC(=O)N23)o1	·	-1.6	24.9*	-10.1	-1.2	2.3
O=S(=O)(c1ccc(NC(=S)N2CCOCC2)cc1)N1CCCCC1	·	·	·	-4.9	·	·
COc1ccc(C(=O)N2CCCC(Nc3ccc(F)cc3)C2)c(OC)c1 (stereo unspecified)	98.4*	-1.1	2.8	-6.5	-6.0	-10.9
Cc1ccc(S(=O)(=O)NNC(=O)c2sccc2-n2cccc2)cc1	51.3	-3.6	0.8	1.5	7.9	6.3
COc1ccc(NC2CCCN(C(=O)CN3CCOC3=O)C2)cc1OC (stereo unspecified)	99.5*	-3.5	-0.1	-4.8	3.7	-5.5
